Pf gametocyte: inhibitors of late stage P. falciparum gametocyte viability; P. falciparum stage V gametocytes, ATP luminescence, 24 h; 0.065% of 150,000 active; inhibition, % at 10.9 µM;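 active means inhibition above the mean plus 3 SD of compounds within the control limits, set per campaign, cut at about 38% in these data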;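 further: 0% = DMSO wells and 100% = medium only without gametocytes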
S1P3 antag: antagonists of human S1P3 receptor | Q99500 | CHO S1P3 NFAT-BLA reporter, FRET fluorescence, antagonist mode | inhibition, % at 4.98 µM | 0.27% of 170,000 active | AID 485;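 active means inhibition above the plate cutoff, the mean inhibition of test wells on that plate plus 3 SD, cut at about 28% in these data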;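 further: cells challenged with S1P at its EC80 of 0.8 µM; blue over green emission ratio from cleaved BLA substrate after 4 h stimulation; 0% = S1P-stimulated wells and 100% = unstimulated DMSO-only wells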
S1P4 antagonist: human S1P4 receptor antagonism; inhibition, % at 4.98 µM; S1P4-expressing cells, antagonist mode, reporter read-out; 0.26% of 220,000 active; O95977; in the data active means inhibition above about 29%;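 further: 0% = wells stimulated with agonist and 100% = vehicle wells without agonist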
S1P4 ag: activates the human S1P4 receptor. 0.35% of 220,000 active. activation, % at 4.98 µM. O95977. S1P4-expressing cell line, agonist reporter assay. AID 1509; in the data active means activation above about 11%;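 further: 0% = DMSO vehicle and 100% = reference agonist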
Biofilm kill mix: mixture kills Candida albicans biofilm cells | AID 1242 | inhibition, % at 7.6 µM | 0.02% of 120,000 active | C. albicans biofilm persisters + clotrimazole, fluorescence viability; primary screen in compound mixtures of four per well;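 further: compounds exposed to preformed 24 h biofilms for 48 h; 0% = untreated biofilm control and 100% = clotrimazole plus chlorhexidine kill blank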
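Incubation: 24 h biofilm formation, then 48 h compound exposure, 37 °C | Material: C. albicans biofilms | Buffer or medium: RPMI/MOPS medium, pH 7.0 | Measured by: 2-h Alamar Blue fluorescence, 535/590 nm excitation/emission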
S1P4 antag cf: human S1P4 antagonism, confirmation | AID 1524 | S1P4-expressing cell line, antagonist mode, reporter read-out | shares compounds with S1P4 antagonist | inhibition, % at 4.98 µM | 71% of 520 active; in the data active means inhibition above about 30%
S1P1 antagonist: counter-screen for S1P4 antagonists: antagonists of human S1P1; cell-based S1P1 antagonist counterscreen, inhibition; AID 1564; inhibition, % at 4.98 µM; shares compounds with S1P4 antagonist; 37% of 520 active; in the data active means inhibition above about 40%;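 further: receptor stimulated with S1P near its EC80; 0% = agonist stimulated wells and 100% = vehicle only wells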
Target sequence (P21453 whole entry, looked up): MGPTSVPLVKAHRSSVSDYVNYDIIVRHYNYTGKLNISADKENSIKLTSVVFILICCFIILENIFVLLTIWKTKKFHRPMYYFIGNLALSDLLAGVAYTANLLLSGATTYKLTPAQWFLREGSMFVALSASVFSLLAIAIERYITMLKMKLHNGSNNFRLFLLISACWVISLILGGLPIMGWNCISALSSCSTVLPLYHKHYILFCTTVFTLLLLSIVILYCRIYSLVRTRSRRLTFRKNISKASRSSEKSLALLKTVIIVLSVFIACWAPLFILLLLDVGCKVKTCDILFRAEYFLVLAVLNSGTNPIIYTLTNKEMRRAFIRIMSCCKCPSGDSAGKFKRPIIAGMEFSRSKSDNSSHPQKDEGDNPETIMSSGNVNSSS
Active calls of the source: *; · = no result shown. Sampled rows, rich in hits. Any-hit rate of the full collection: about 0.77%.

SMILES	Pf gametocyte	S1P3 antag	S1P4 antagonist	S1P4 ag	Biofilm kill mix	S1P4 antag cf	S1P1 antagonist
CCN1CCN(CCNC(=O)c2ccc(/C=C3\Sc4ccccc4N(Cc4ccccc4F)C3=O)cc2)CC1	-9	2	-37	2	15	·	·
COc1ccc(Nc2nc(Nc3ccc(OC)cc3)nc(SC3=NCCS3)n2)cc1	·	·	29*	-2	·	47*	21
COc1ccc2cc(C(C)=O)c(=O)oc2c1	·	-7	-23	0	10	·	·
O=c1ccsn1Cc1ccccc1	·	-22	33*	0	·	36*	16
COc1ccc(C(=O)C(CN2CCOCC2)c2ccccc2)cc1 (stereo not given)	·	·	45*	-3	·	31*	19
Nc1cccc2c1C(=O)N(C(=O)c1cccc(S(=O)(=O)N3CCCC3)c1)C2=O	·	·	31*	-1	·	18	23
CCOC(=O)/C(=C\c1ccc(OC(F)F)cc1)C1=Nn2c(nnc2-c2ccc(Cl)cc2)SC1	·	1	31*	0	10	119*	87*
Cc1ccsc1/C=N/n1c(C2CCCCC2)n[nH]c1=S	21	5	-10	5	10	·	·
CC1(c2nnc(-c3ccncc3)o2)CC(c2ccc(F)cc2)=NO1 (stereo not given)	-17	·	·	·	12	·	·
O=c1cc(O)c2c(=O)n(Cc3ccccc3)c3ccccc3c2o1	-5	4	89*	3	-4	-7	15
COc1cc(NC(=O)Cn2c([N+](=O)[O-])cnc2C)c(OC)cc1Cl	12	·	·	·	·	·	·
CCOc1cc(C(=S)N2CCOCC2)cc(Br)c1OS(=O)(=O)c1ccccc1	-22	·	·	·	·	·	·
COc1cccc(-n2c(=O)n(Cc3ccccc3)c(=O)c3[nH]cnc32)c1	9	-14	-4	0	7	·	·
Nc1cccc(C(=O)O)c1	·	-8	-16	3	17	·	·
CC(=O)n1cc(N(C(=O)CCl)c2ccc(C)cc2)c2ccccc21	1	-13	29*	1	21	106*	45*
CC(C)Cn1c([N+](=O)[O-])nc2c1c(=O)[nH]c(=O)n2C	5	15	29*	-1	31	24	16
O=C(NCc1ccccn1)C(=O)Nc1nc(C23CC4CC(CC(C4)C2)C3)cs1	7	1	-10	-1	16	·	·
O=c1[nH]sc2ccccc12	·	5	32*	3	1	91*	5
O=C(Nc1cc(Cl)ccn1)C1(c2ccccc2)CC1(Cl)Cl (stereo not given)	-34	-8	3	2	17	·	·
CNC1=C([N+](=O)[O-])CC([N+](=O)[O-])=C(N2CCNCC2)N1C	-25	-23	35*	0	8	-1	2
Cc1[nH]n2c(=O)cc(C(C)(C)C)nc2c1-c1ccccc1	-15	-7	34*	1	·	1	12
Cc1ccc(C)c(OCC(=O)Nc2ccc3c(c2)OCO3)c1C	·	8	30*	0	·	2	6
CCn1ccnc1CN(C)Cc1nc(Cc2cccc(C(F)(F)F)c2)no1	7	2	-6	0	13	·	·
COCCCNC(=O)/C=C1\Sc2ccccc2N(Cc2ccccc2F)C1=O	-11	-11	66*	0	8	0	13
C[C@H](CO)N1C[C@H](C)[C@@H](CN(C)C(=O)Nc2ccc(C(F)(F)F)cc2)Oc2c(NC(=O)Cc3ccccc3)cccc2C1=O	-15	·	·	·	·	·	·
SMILES	Pf gametocyte	S1P3 antag	S1P4 antagonist	S1P4 ag	Biofilm kill mix	S1P4 antag cf	S1P1 antagonist
CCC(OC(=O)c1cccs1)C(=O)NCc1ccc(C)cc1 (stereo not given)	22	-2	-11	2	29	·	·
O=C(CC(SCCO)c1ccc2c(c1)OCO2)c1cccs1 (stereo not given)	·	-11	36*	-1	·	28	-21
O=C(COC(=O)CN1C(=O)C2CCCCC2C1=O)NC1CCS(=O)(=O)C1 (stereo not given)	-9	-3	-15	2	14	·	·
CC1CCN(C(=O)c2[nH]cnc2C(=O)N2CCN(c3ccccc3)CC2)CC1	9	·	·	·	·	·	·
Cn1cc([N+](=O)[O-])c(C(=O)Nc2cc(Oc3ccccc3)cc([N+](=O)[O-])c2)n1	20	-11	37*	0	10	111*	-3
Cc1cc(NC2CCCCC2)nc2ccccc12	11	-10	30*	0	9	18	55*
CCNC(=S)N/N=C/c1cc(C)ccc1C	9	-4	3	3	18	·	·
CC(C)c1ccc(CNc2c([N+](=O)[O-])c(=O)oc3ccccc23)cc1	9	-29	32*	0	3	-3	-9
CN(C)/N=C/C=C1\CCC/C(=C\c2ccc(F)c(F)c2)C1=O	16	-3	29*	1	-1	34*	42*
CCOC(=O)c1sc(-c2ccccc2)cc1NC(=O)Nc1ccc([N+](=O)[O-])cc1	3	13	1	-1	11	·	·
Cn1c(=O)[nH]c(=O)c2c1nc([N+](=O)[O-])n2Cc1ccccc1	4	-3	51*	-1	10	68*	56*
Cc1ccc(SCCC(=O)N2CCOCC2)cc1	-14	-1	29*	0	·	7	6
Nc1ncnc2c1ncn2C1OC(CO)C(O)C1N (stereo not given)	·	2	-4	1	16	·	·
COc1ccc(-c2nc3nc(N)nn3cc2C)cc1F	19	-17	-1	4	-7	·	·
CC(C)N1CCC2(CC1)N=C(c1ccc3c(c1)OCO3)CC(c1cc(Cl)ccc1O)N2 (stereo not given)	6	10	35*	0	·	79*	23
O=C(CN1CCc2ccccc2C1)Nc1ccccc1C(F)(F)F	-7	·	·	·	·	·	·
O=C(Nc1nnc(-c2ccc3c(c2)CCCC3)o1)c1ccccc1	·	·	31*	2	·	102*	96*
O=c1oc2ccccc2c(NCc2ccccc2F)c1[N+](=O)[O-]	5	-6	-6	2	14	·	·
Cn1c(C(=O)NN)cc2cc(OCc3ccccc3)ccc21	-25	·	·	·	·	·	·
CCNc1nc(-c2ccc(OC(F)F)cc2)c(C)s1	-1	-7	-14	-1	5	·	·
Cc1nn(C)c(C)c1N1C(=O)c2cccc3c(Br)ccc(c23)C1=O	·	·	44*	1	8	89*	85*
CCOC(=O)c1nc(NNC(C)=O)sc1C	15	-30	-2	-1	11	·	·
COc1nc(NCCN2CCOCC2)nc(Nc2ccccc2)n1	-4	-12	-17	-2	·	·	·
CCOC(=O)c1c(NC(=O)OC)sc(C(=O)N(C)C)c1C	·	·	44*	2	·	-1	-3
Cc1cc(C)c(OCC(=O)Nc2nnc(-c3ccco3)o2)c(C)c1	10	12	5	1	10	·	·
Nc1ccc(C2CCCc3nonc32)c2nonc12 (stereo not given)	-13	9	43*	-1	·	8	28
O=C(Nc1ccc(S(=O)(=O)N2CCOCC2)cc1)c1ccco1	21	0	-20	1	·	·	·

High-throughput results as filed in PubChem.
